Source: PubChem
EBI2 block: blocks human EBI2 receptor beta-arrestin signaling. P32249. 360,000 compounds, 0.81% hits. inhibition, % at 5 µM. EBI2 beta-arrestin recruitment, luminescence, 7a,25-OHC stimulated. AID 651636; in the data active = inhibition above about 38%;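 also: enzyme fragment complementation signal reports receptor beta-arrestin coupling in cells; 0% = agonist plus DMSO wells and 100% = wells without agonist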
CXCR6 inh: inhibitors of human CXCR6 receptor | O00574 | CHO-K1 PathHunter CXCR6 beta-arrestin, luminescence | inhibition, % at 20 µM | 360,000 compounds, 0.36% hits | AID 602244; in the data active = inhibition above about 34%, passing the limit was not always enough;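 also: antagonist mode with CXCL16 agonist at 10 nM final; 0% = 10 nM CXCL16 with DMSO and 100% = unstimulated wells without agonist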
CCR6 antagonist: blocks CCL20-driven beta-arrestin recruitment at human CCR6; CHO-K1 CCR6 PathHunter beta-arrestin, luminescence, CCL20-stimulated; inhibition, % at 20 µM; 340,000 compounds, 0.49% hits; AID 493098;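 active = compounds whose inhibition of the agonist-driven luminescence signal at 20 µM reaches about 50%, limit read from the data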;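 also: cells stimulated with CCL20 at 14 nM final; plate controls were DMSO with CCL20 for no effect and DMSO without agonist for full effect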
APJ antagonist: antagonists of human APJ apelin receptor; 330,000 compounds, 0.32% hits; AID 2521; P35414; inhibition, % at 20 µM; CHO-K1 APJ beta-arrestin complementation, luminescence;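 active = inhibition above about 40% at 20 µM, limit read from the data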;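 also: cells challenged with 10 nM apelin-13 agonist together with compound; plate controls were apelin-13 plus DMSO wells for no effect and DMSO wells lacking apelin-13 for full effect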
Target sequence (P35414 whole entry, looked up): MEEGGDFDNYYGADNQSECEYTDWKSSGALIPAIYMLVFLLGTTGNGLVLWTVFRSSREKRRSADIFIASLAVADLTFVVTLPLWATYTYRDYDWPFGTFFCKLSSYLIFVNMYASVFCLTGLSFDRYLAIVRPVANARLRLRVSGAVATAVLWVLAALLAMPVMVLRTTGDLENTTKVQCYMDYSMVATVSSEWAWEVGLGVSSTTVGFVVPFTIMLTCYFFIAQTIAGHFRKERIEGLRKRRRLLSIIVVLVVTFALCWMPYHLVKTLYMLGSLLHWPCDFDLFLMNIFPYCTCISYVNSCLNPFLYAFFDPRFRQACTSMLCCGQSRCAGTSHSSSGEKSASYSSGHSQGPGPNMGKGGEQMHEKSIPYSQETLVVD
APJ ag: APJ receptor agonism; activation, % at 20 µM; CHO-K1 APJ PathHunter beta-arrestin, luminescence; 0% DMSO wells, 100% apelin; AID 2520; 330,000 compounds, 0.11% hits; P35414;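 active = activation more than six SD over the plate average, tested at 20 µM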;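 also: 0% = DMSO alone and 100% = apelin-13 at 10 nM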
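Assay system: engineered CHO-K1 APJ arrestin reporter cells; Amount: 1000 CHO-K1 reporter cells seeded per well; Dosing: one dose, 20 µM compound, 1% DMSO; Times: compound stimulation 90 min at 25 °C, detection 60 min; Measured by: luminescent beta-gal fragment complementation, chemiluminescent substrate; Read-out: APJ–arrestin association signal; Controls: DMSO vs Apelin-13 10 nM.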
H9c2 TAG inh: reduces triacylglycerol accumulation in H9c2 cells. Nile Red lipid (TAG) fluorescence; cells loaded with 200 µM oleic acid. 230,000 compounds, 0.66% hits. inhibition, % at 12.5 µM;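 active = pattern-corrected inhibition of lipid staining of at least 50% with the nuclear-stain viability signal not falling by more than 50%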;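 also: 0% = DMSO wells and 100% = triacsin C control wells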
CXCR6 antag conf: confirmation of human CXCR6 receptor antagonists. shares compounds with CXCR6 inh. CHO-K1 CXCR6 PathHunter beta-arrestin, luminescence. inhibition, % at 20 µM. 700 compounds, 65% hits;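 active = mean inhibition over four retests above 40%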;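 also: receptor stimulated with 10 nM CXCL16 agonist; beta-galactosidase fragment complementation upon beta-arrestin recruitment to receptor; plate controls were CXCL16 plus DMSO for no effect and DMSO without CXCL16 for full effect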
Numbers without * were called inactive; . = not tested or not shown. This is a sample that favours compounds with a hit; in the whole collection about 1.9% have one here.

SMILES | EBI2 block | CXCR6 inh | CCR6 antagonist | APJ antagonist | APJ ag | H9c2 TAG inh | CXCR6 antag conf
Cn1cnc([N+](=O)[O-])c1S(=O)(=O)Oc1ccccc1 | 11 | 42* | 49 | . | . | 15 | 60*
COc1cc(S(=O)(=O)NC2CCCC2)c(OC)cc1Cl | -10 | 46* | 9 | 7 | -1 | . | 5
C=CCOc1ccc(CNc2ccc3[nH]c(=O)[nH]c3c2)cc1 | -3 | -16 | -6 | -29 | 3 | 5 | .
Cc1ccc(/C(O)=C/C(=O)C(=O)NC23CC4CC(CC(C4)C2)C3)cc1 | -4 | 53* | 70* | 28 | -16 | 4 | 39
CCC1=NN(C(=O)c2ccc(Br)cc2)C(O)(c2ccccc2)C1 (centres undefined) | 16 | 48* | 73* | 30 | -5 | . | 34
COC(=O)C[C@@H]1CC[C@@H](NC(=O)Nc2cc(F)ccc2F)[C@@H](CO)O1 | -7 | . | . | . | . | . | .
CCC(=O)NC1=C(NC(C)c2ccccc2)C(=O)c2ccccc2C1=O (centres undefined) | 0 | -8 | 5 | -20 | 2 | 6 | .
COc1ccccc1NC(=O)CCc1nnc2ccc(N3CCN(C)CC3)nn12 | -1 | 7 | 2 | -4 | -2 | . | .
COc1ccc(/C(C)=N/NC(=O)CNC(=O)c2ccco2)c(OC)c1 | -6 | -6 | -5 | -1 | 1 | . | .
CC(CC(=O)NNC(=O)c1ccncc1)c1ccccc1 (centres undefined) | -6 | -7 | -2 | -3 | 1 | 4 | .
CN(C)CC1CC/C(=C\c2ccc(O)cc2)C1=O (centres undefined) | 31 | 75* | 86* | . | . | 18 | 77*
C=C1C(=O)[C@]23C[C@H]1CC[C@H]2[C@]1(C)[C@@H](OC(C)=O)CC[C@@](C)(C(=O)OC)[C@H]1C[C@@H]3OC(C)=O | 39 | 27 | . | . | . | . | .
Cc1ccc(S(=O)(=O)c2ccc([N+](=O)[O-])cn2)cc1 | -6 | 55* | . | 27 | 2 | . | 74*
C/C(=C\C(=O)c1ccccc1)NNC(=O)c1ccc(Cl)cc1 | 2 | 46* | 55* | 27 | -5 | . | 6
CC1(c2nnnn2Cc2ccccc2)CCC(=O)N1Cc1cccc(C(F)(F)F)c1 (centres undefined) | -8 | 0 | . | . | . | . | .
O=C1NC(=O)C2(CCCC2c2ccccc2)N1 (centres undefined) | -11 | -5 | 0 | . | . | -9 | .
N#C/C(=C/c1ccc(-c2ccccc2[N+](=O)[O-])o1)C(N)=O | -8 | -11 | 4 | -6 | 0 | -5 | .
O=Nc1nc2ncccn2c1-c1ccccc1 | 3 | -21 | 7 | . | . | -9 | .
O=C(Nc1ccccc1)c1nnsc1S(=O)c1ccc(Cl)cc1 (centres undefined) | 27 | 89* | 101* | 21 | -4 | -31 | 97*
CCC1=Nc2cc(C(=O)NCCN3CCCC3)ccc2Sc2ccccc21 | -6 | 7 | 22 | 5 | -4 | . | .
O=S(=O)(/C=C/C=C/S(=O)(=O)c1ccccc1)c1ccccc1 | 54* | 70* | 89* | . | . | 101 | 67*
Cc1ccc(NC(=O)C(c2ccccc2)c2ccccc2)c(O)c1 | 6 | 0 | 18 | 2 | -2 | . | .
COc1nc(OCCNC(C)=O)nc(N(C)C)n1 | -2 | 56* | -2 | 1 | -3 | . | 4
Cc1ccc(NC(=S)NNC(=S)Nc2cccc(C(F)(F)F)c2)cc1 | 28 | 12 | 27 | -6 | 0 | -32 | .
COc1ccc(C(=O)/C(=C\c2ccco2)N2C=CC=CC2=C(C#N)C#N)cc1 | 54* | 84* | 100* | 86* | -8 | -27 | 103*
SMILES | EBI2 block | CXCR6 inh | CCR6 antagonist | APJ antagonist | APJ ag | H9c2 TAG inh | CXCR6 antag conf
COC(=O)CCC(C)C1CCC2C3C(OC(C)=O)CC4CC(O)CCC4(C)C3CC(O)C12C (centres undefined) | -1 | 3 | . | . | . | 7 | .
CCc1nc2c(OCC(=O)C(C)(C)C)cccn2c1N(C)C(=O)CC(C)C | 4 | 4 | . | . | . | 11 | .
CN(c1ccccc1)c1ccc(/C=C/[N+](=O)[O-])cc1 | 7 | 71* | . | . | . | . | 63*
O=[N+]([O-])c1cc2oc3c(c2c(C=NCc2ccccc2)c1O)CCCC3 | 8 | 44* | 46 | -16 | 3 | . | 59*
Cc1ccc(C)c(S(=O)(=O)N2CCCCC2CCNC(=O)C(=O)NCc2ccco2)c1 (centres undefined) | 2 | 2 | 18 | -4 | -7 | -1 | .
COc1cc(/C=C2\SC(=O)N(c3ccc(Cl)cc3)C2=O)cc([N+](=O)[O-])c1O | 35 | 46* | 77* | . | . | . | 56*
Clc1nc(-c2ccccn2)nc2scc(-c3ccccc3)c12 | 61* | 51* | 14 | 16 | 2 | . | 25
C=C(C)COc1ccc(-c2nc(N)nc(C)c2Oc2ccccc2OC)c(O)c1 | 12 | 6 | -9 | 10 | -3 | 5 | .
O=C(NC(=S)N1CCN(c2ccc(C(F)(F)F)cc2[N+](=O)[O-])CC1)c1cccs1 | 7 | 52* | . | 22 | 0 | . | 56*
CCN(CCCNC(=O)c1cn(CC)c2ccc(S(=O)(=O)N(C)C)cc2c1=O)c1cccc(C)c1 | 18 | 5 | 6 | 0 | 0 | 56* | .
O=C(/C=C/c1cccc([N+](=O)[O-])c1)N1CCN(c2ccc(F)cc2)CC1 | 18 | -7 | 6 | 8 | -3 | . | .
Cc1cccc(-c2nc(CS(=O)CC(=O)NC3CCCC(C)C3C)c(C)o2)c1 (centres undefined) | 0 | 7 | 2 | 22 | -3 | 5 | .
CC1(C)CC(=O)N(c2ccc(Cl)cc2Cl)C(=O)C1 | -9 | -4 | -5 | 16 | -2 | . | .
COc1cc(/C=C/C(=O)c2ccc(C)c([N+](=O)[O-])c2)cc(OC)c1O | 25 | 43* | 68* | 38 | -6 | -2 | 55*
O=C(C=Cc1ccccc1)N1CCCCC1 | 21 | -3 | 0 | . | . | 7 | .
CC(C)(C)c1ccc(OCC(=O)Nc2ccncc2)cc1 | -1 | 41* | -3 | -2 | -2 | -13 | 16
Cc1nc(SCc2nc3c(O)cccc3[nH]2)c2oc3ccccc3c2n1 | 14 | 15 | 16 | 15 | -3 | -3 | .
CCN1C(=O)[C@H]2[C@@H](c3ccc(C(F)(F)F)cc3)N[C@]3(CCCN(Cc4ccco4)C3=O)[C@H]2C1=O | -3 | 55* | . | . | . | 10 | -8
O=C(COC(=O)c1ccco1)NCCNC(=O)COC(=O)c1ccco1 | -1 | 36* | 1 | -3 | -2 | -24 | 6
